PME-1 primary = blocks human protein phosphatase methylesterase 1 | Q9Y570 | recombinant PME-1, FP-Rh probe fluorescence polarization | 320,000 compounds, 0.53% hits | inhibition, % at 5.9 µM;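 active = inhibition above the campaign mean of all compounds plus 3 SD, cut at about 26% in these data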;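 note: competitive labeling of PME-1 active site by serine hydrolase directed probe; 0% = PME-1 with DMSO and 100% = wells lacking PME-1 enzyme; inhibitors block probe labeling so polarization falls and inhibition rises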
Target sequence (Q9Y570 whole entry, looked up): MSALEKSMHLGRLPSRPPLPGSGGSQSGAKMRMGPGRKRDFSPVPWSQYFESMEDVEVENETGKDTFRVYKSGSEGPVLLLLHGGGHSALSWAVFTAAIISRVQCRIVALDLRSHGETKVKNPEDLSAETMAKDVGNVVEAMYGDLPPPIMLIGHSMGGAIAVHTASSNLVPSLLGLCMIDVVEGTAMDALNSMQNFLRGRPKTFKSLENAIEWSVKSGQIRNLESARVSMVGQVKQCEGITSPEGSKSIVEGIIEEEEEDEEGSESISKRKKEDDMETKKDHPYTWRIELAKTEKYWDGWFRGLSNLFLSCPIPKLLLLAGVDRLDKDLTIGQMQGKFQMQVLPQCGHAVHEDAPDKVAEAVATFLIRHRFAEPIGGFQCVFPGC
LYPLA2 counter = blocks human lysophospholipase 2, a PME1 counter-screen | inhibition, % at 5.9 µM | recombinant LYPLA2, FP-Rh probe fluorescence polarization | 320,000 compounds, 0.38% hits | AID 2177;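 active = inhibition above the screen-wide mean plus 3 SD, limit set per campaign, cut at about 26% in these data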;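 note: 0% = LYPLA2 with DMSO and 100% = wells lacking LYPLA2 enzyme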
Target sequence (O95372 whole entry, looked up): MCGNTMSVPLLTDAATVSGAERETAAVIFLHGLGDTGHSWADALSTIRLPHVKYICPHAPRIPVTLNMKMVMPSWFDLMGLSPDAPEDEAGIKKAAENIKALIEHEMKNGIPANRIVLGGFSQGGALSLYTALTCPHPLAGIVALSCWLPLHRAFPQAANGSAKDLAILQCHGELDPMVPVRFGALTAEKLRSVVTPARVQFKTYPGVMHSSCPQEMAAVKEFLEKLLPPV
Fam108B inh = Fam108B inhibition, counter-screen for RBBP9 inhibitors; AID 1947; inhibition, % at 9.51 µM; recombinant Fam108B, FP-Rh probe fluorescence polarization; 300,000 compounds, 0.33% hits;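 active = inhibition above the screen mean inhibition plus 3 SD, computed separately per campaign, cut at about 18% in these data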;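 note: inhibitors lower polarization as less probe binds the enzyme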
LYPLA1 inh = LYPLA1 (human) inhibition in PME1 counter-screen. O75608. inhibition, % at 5.9 µM. recombinant LYPLA1, FP-Rh probe fluorescence polarization. 320,000 compounds, 0.16% hits;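 active = inhibition above the mean of all tested compounds plus 3 SD, set per campaign, cut at about 14% in these data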;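 note: inhibitors block serine hydrolase probe labeling of LYPLA1 so polarization falls; 0% = enzyme with DMSO and 100% = wells lacking LYPLA1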
RBBP9 inh = blocks human serine hydrolase RBBP9; O75884; recombinant RBBP9, FP-Rh probe fluorescence polarization; inhibition, % at 7.94 µM; 220,000 compounds, 0.2% hits; AID 1515;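 active = inhibition above the campaign mean of all tested compounds plus 3 SD, cut at about 14% in these data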;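 note: plate controls were DMSO wells with RBBP9 for no effect and wells lacking RBBP9 protein for full effect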
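Material: RBBP9 protein. Amount: RBBP9 at 2.5 µM in dispensed solution, before mixing. Schedule: 30 min then 45 min, 25 °C. Medium: Tris buffer pH 8.0, NaCl, Pluronic. Measured by: fluorescence polarization. Measure: percent inhibition from mP, scaled between DMSO and no-protein wells. Replication: one well per compound.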
PAD4 inh = blocks human protein arginine deiminase 4 | inhibition, % at 6.36 µM | AID 485272 | recombinant PAD4, RCA probe fluorescence polarization | 330,000 compounds, 0.41% hits | Q9UM07;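 active = percent inhibition above a cutoff equal to the mean of all tested compounds plus 3 SD, cut at about 15% in these data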;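 note: 0% = PAD4 with RCA probe and DMSO and 100% = probe without PAD4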
LYPLA2 conf = LYPLA2 (human) inhibition, confirmation counter-screen; inhibition, % at 5.9 µM; recombinant LYPLA2, FP-Rh probe fluorescence polarization; 1,100 compounds, 72% hits; shares compounds with LYPLA2 counter;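 active = mean inhibition across replicates above the hit cutoff set in the primary screen, cut at about 26% in these data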;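 note: blocked labeling of the enzyme by serine hydrolase FP-Rh probe lowers polarization; 0% = enzyme with DMSO and 100% = wells lacking LYPLA2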
LYPLA2 ABPP = LYPLA2 (human) inhibition, late stage results; rhLYPLA2 in mouse brain proteome, gel ABPP FP-Rh; AID 652029; 150 compounds, 30% hits; inhibition, % at 20 µM; shares compounds with LYPLA2 counter;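 active = inhibition of LYPLA2 enzyme probe labeling above about 50%, limit read from the data; inactive = inhibition below that limit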;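 note: loss of FP-Rh probe labeling of the LYPLA2 gel band measured as band density; 0% = DMSO only control band and 100% = blank gel background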
* hit, by the source's call; . = not tested or not shown. This is a sample that favours compounds with a hit; in the whole collection about 1.3% have one here.

SMILES	PME-1 primary	LYPLA2 counter	Fam108B inh	LYPLA1 inh	RBBP9 inh	PAD4 inh	LYPLA2 conf	others
CCCCCNCc1ccc(Cl)cc1	4.1	2.6	-0.2	-0.1	-4.6	-1.5	.
O=C(Nc1ccc(S(=O)(=O)NC2=NCCCCC2)cc1)c1ccc(Cl)c([N+](=O)[O-])c1	.	.	.	.	.	-5.8	.
COC(=O)c1ccc(NC(=O)Cn2c([N+](=O)[O-])cnc2C)cc1	-0.5	3.7	-1.6	1.0	.	-3.5	.
COc1cccc2c1-c1c(O)cccc1C2=O	2.9	2.0	0.5	3.3	.	2.8	.
CCc1ccc(C(=O)C(C)OC(=O)CNS(=O)(=O)c2ccc(C)cc2)cc1 (stereo not drawn)	-2.2	2.4	-0.8	0.2	.	-1.4	.
O=C1CC(c2ccc(Cl)cc2)CC(O)=C1C=NCc1ccc(Cl)c(Cl)c1 (stereo not drawn)	-1.6	26.7*	4.9	2.1	-1.1	-4.1	57.9*	LYPLA2 ABPP=37.0
CS(=O)(=O)Nc1ccc(N2CCN(c3ccc(C(F)(F)F)cn3)CC2)nc1	2.3	84.1*	2.5	8.5	-7.7	-1.7	82.6*	LYPLA2 ABPP=72.0*
CC(C)c1ccccc1OCC(=O)Nc1ccccc1C(=O)N1CCOCC1	-2.5	4.0	-1.9	0.6	.	3.0	.
Cc1cc(C(F)(F)F)n2nc(-c3cnn(C)c3C(F)(F)F)c(Br)c2n1	5.2	-2.2	5.0	-0.9	-1.7	-1.4	.
C=CCn1c(SCc2ccc3c(c2)OCO3)nc2scc(-c3ccco3)c2c1=O	0.8	-1.6	1.0	0.2	-10.1	1.9	.
COc1cc(C(=O)Nc2ccc(N3CCN(C(=O)c4ccc(C)cc4)CC3)cc2)cc(OC)c1OC	2.5	37.9*	-1.3	7.9	.	-8.2	50.0*	LYPLA2 ABPP=35.0
CC1CCCCC1NC(=O)CSc1nnc(CC(=O)Nc2ccccc2F)n1C (stereo not drawn)	-2.7	-1.4	-2.1	-2.1	.	-1.5	.
CC1=NN(c2ccccc2)C(=O)/C1=C\c1ccc(Oc2ccc([N+](=O)[O-])cc2[N+](=O)[O-])cc1	9.1	40.7*	6.3	12.0	-14.7	51.1*	30.9*
COc1ccc(N2CCN(C(=O)c3ccc(C(C)(C)C)cc3)CC2)cc1	-1.6	78.8*	-0.6	5.6	-8.9	2.0	86.7*	LYPLA2 ABPP=86.0*
C=CCOc1c(Cl)cc(CNc2ccc(C)c(Cl)c2)cc1OC	-2.7	-2.9	9.7	-5.7	-8.6	3.2	.
O=C(CCC(=O)N/N=C/c1ccc(Br)s1)NCc1ccccc1	3.5	-3.4	-0.2	-2.9	-12.6	-3.8	.
CC(C)[C@H](NC(=O)OC(C)(C)C)c1nnc(SCC(=O)Nc2ccc(Br)cc2)o1	-2.6	48.2*	-3.0	0.4	1.5	-2.4	54.2*
CN(C(=O)c1ccc(NC(=O)Cc2ccc(NC(=O)C3CCCN(C(=O)C4CCCCC4)C3)cc2)cc1)C1CC1 (stereo not drawn)	3.4	56.9*	.	8.3	.	-0.7	50.9*	LYPLA2 ABPP=13.0
CC(=O)NC1C(OCc2ccccc2)OC2COC(C)(C)OC2C1O (stereo not drawn)	-1.1	-0.6	3.4	0.2	4.7	-2.8	.
O=C(O)C1CC(c2ccccc2)=Nc2ccccc2S1 (stereo not drawn)	0.1	2.0	0.7	-6.2	-10.7	-2.4	.
O=C1c2ccccc2C(=O)c2[nH]cnc21	.	.	.	.	-6.8	.	.
COc1ccc2[nH]c(C(=O)N/N=C/c3ccccc3OC)cc2c1	0.0	-6.4	2.1	-4.9	.	-0.9	.
COCCCNC(=O)C1CCN(S(=O)(=O)c2ccc3nc4c(c(C(=O)O)c3c2)CCCCC4)CC1	0.7	3.8	1.2	-2.8	.	-0.2	.
O=C(O)c1ccccc1NSc1ccccc1[N+](=O)[O-]	7.8	-1.2	1.7	-3.2	-10.0	3.7	.
O=C(Nc1ccc(N2CCN(C(=O)c3ccco3)CC2)c(Cl)c1)c1c(F)c(F)c(F)c(F)c1F	-4.2	61.7*	-8.8	0.7	-5.0	-3.5	64.1*	LYPLA2 ABPP=50.0*
SMILES	PME-1 primary	LYPLA2 counter	Fam108B inh	LYPLA1 inh	RBBP9 inh	PAD4 inh	LYPLA2 conf	others
COc1cc(C2Oc3cc(C4Oc5cc(O)cc(O)c5C(=O)C4O)ccc3OC2CO)ccc1O (stereo not drawn)	-2.1	59.8*	1.9	10.1	-1.1	7.2	69.3*	LYPLA2 ABPP=75.0*
C/C(CCC(=O)O)=N/Nc1ccc([N+](=O)[O-])cc1[N+](=O)[O-]	0.6	0.7	-2.1	0.9	-0.9	-10.3	.
COc1cc(N=c2c([N+](=O)[O-])nn(-c3ccc4c(c3)OCCO4)n2O)cc(OC)c1	8.9	4.5	5.8	-3.4	-5.4	-4.9	.
Fc1ccccc1COc1ccc(Br)cc1CNCc1ccncc1	6.1	27.0*	3.7	-3.6	0.4	5.5	2.0
Cc1ncc([N+](=O)[O-])n1CC(=O)Nc1ccccc1	-9.8	32.0*	-5.8	-0.7	-3.9	-6.3	38.0*
CN(C(=O)c1ccc(NC(=O)Cc2ccc(NC(=O)C3CCCN(C(=O)c4ccccc4)C3)cc2)cc1)C1CC1 (stereo not drawn)	1.4	63.5*	.	3.0	.	7.2	59.9*	LYPLA2 ABPP=34.0
CC(C)CC(=O)Nc1ccc(S(=O)(=O)Nc2nccs2)cc1	0.3	0.3	-2.0	-2.7	.	-0.1	.
O=C(NCc1ccc2c(c1)OCO2)C(=O)NCC1CCCO1 (stereo not drawn)	-0.9	0.5	2.3	5.2	-2.2	-3.5	.
CC(C)c1onc(C(=O)N2CCOCC2)c1[N+](=O)[O-]	0.9	-3.2	-0.3	-1.4	0.8	-2.5	.
COc1ccc(N2CCN(C(=O)c3cc4c(s3)CCCCC4)CC2)cc1	2.1	62.1*	.	0.8	.	-6.5	61.7*	LYPLA2 ABPP=32.0
CC1=CN2C(=N)/C(=C\c3cn(CCCOc4ccccc4)c4ccccc34)C(=O)N=C2S1	-3.4	1.1	-8.8	-3.2	-0.9	0.6	.
Cc1cc(C)c(C(=O)N(C)C2CCCN(Cc3ccccc3F)C2)o1 (stereo not drawn)	-1.5	0.9	3.5	-3.3	.	0.0	.
CC(C)C1Nc2ccc(C(=O)NCCCN3CCOCC3)cc2NC1=O (stereo not drawn)	-1.5	1.4	1.2	1.5	.	-3.4	.
COc1ccc2c(c1)SCC/C2=C\CN1C(=O)CCC1=O	-4.6	6.6	0.2	-0.5	-4.9	-1.0	.
C#CCOCCOCCOCCNc1nc(N2CCN(C(=O)CCCCCCCCCCNC(=O)Cn3cc(C[C@@H](C)O)nn3)CC2)nc(N2CCN(C(=O)CCCCCCCCCCNC(=O)[C@@H]([C@H](C)CC)n3cc(CCCCCN)nn3)CC2)n1	-0.1	30.5*	-2.5	0.2	.	0.0	28.0*
O=C(c1ccco1)N1CCN(C(=S)Nc2ccc(F)c(Cl)c2)CC1	-1.0	65.5*	3.8	2.0	.	-6.5	68.2*	LYPLA2 ABPP=47.0
COc1cccc(OCC(O)CN2CCN(CCN3C(=O)c4cccc5cccc(c45)C3=O)CC2)c1 (stereo not drawn)	0.1	31.8*	1.3	2.7	-7.8	-0.2	33.9*
CC(=O)c1ccc(N2CCN(c3ccc(S(=O)(=O)N4CCN(C)CC4)cn3)CC2)cc1	2.4	27.1*	-2.7	-0.2	4.1	-0.4	35.1*
